Active and inactive are the calls of the source. No cut-off for these calls is given here.
What was measured:
[1] = test system: BV-2; test: Induction of H2S generation in mouse BV2 cells at 100 uM after 45 mins by WSP-1 fluorescence dye based spectrofluorimetric analysis; type: functional, cell-based
Summary of the method: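 BV-2 cells, 72 × 10³/well, were seeded serum-free 24 h before the assay and loaded with WSP-1 for 30 min. Dye was then replaced with compound in HEPES-buffered saline, pH 7.4 (vehicle DMSO 1%). Fluorescence was recorded for 45 min, and total H₂S release was expressed as AUC of fluorescence index. Data are mean ± SE, n=9, with diallyl disulfide as reference donor.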

[2] = test system: BV-2; test: Antioxidant activity in mouse BV2 cells assessed as reduction in LPS-induced ROS release at 1 uM preincubated with compound for 1 hr followed by LPS addition and measured after 24 hrs by cell analyser based assay (reference value: 154 +/- 3.8%); type: functional; parameters: scale not given: the % may be the effect or the level left
[3] = test system: SH-SY5Y; test: Cytotoxicity against human SH-SY5Y cells assessed as cell viability up to 5 uM after 24 hrs by MTT assay; type: cell-based
Summary of the method: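 SH-SY5Y cells, 2 × 10⁴/well, were allowed 24 h to attach, then exposed for 24 h to a series of concentrations (1.25–40). MTT (0.5 mg/mL in HBSS) was applied for 2 h at 37 °C, and formazan was dissolved in isopropanol and read at 570 nm (ref 690 nm). Results are % viability versus untreated cells.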

[4] = test system: SH-SY5Y; test: Neuroprotection against amyloid beta (1 to 42 residues)-induced toxicity in human SH-SY5Y cells preincubated for 24 hrs followed by amyloid beta addition and measured after 4 hrs by MTT-based exocytosis assay; type: functional, cell-based
Summary of the method: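 Aβ1-42 was dissolved in hexafluoroisopropanol (1 mg/mL), sonicated, held 24 h at room temperature and lyophilised. SH-SY5Y cells, 3 × 10⁴/well, were pretreated 24 h with compound and then given Aβ1-42 oligomers for 4 h at 37 °C. MTT (0.5 mg/mL in HBSS) was applied for 1 h, granules were solubilised in 10% Tween-20, and absorbance read at 570 nm (ref 690).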

[5] = test system: BV-2; test: Inhibition of LPS-induced nitric oxide in mouse BV2 cells assessed as reduction in intracellular nitric oxide level at 1 uM preincubated with compound for 1 hr followed by LPS addition and measured after 24 hrs by cell analyser based assay (reference value: 145.7 +/- 4.4%); type: functional
[6] = test system: BV-2; test: Cytoprotection against LPS-induced cell damage in mouse BV2 cells assessed as increase in cell viability at 1 uM preincubated with compound for 1 hr followed by LPS addition and measured after 24 hrs by cell analyser based assay (reference value: 80.6 +/- 1.2%); type: functional
[7] = test system: BV-2; test: Inhibition of LPS-induced nitric oxide in mouse BV2 cells assessed as intracellular nitric oxide level at 1 uM preincubated with compound for 1 hr followed by LPS addition and measured after 24 hrs by cell analyser based assay (reference value: 145.7 +/- 4.4%); type: functional; parameters: scale not given: the % may be the effect or the level left
[8] = test system: SH-SY5Y; test: Antioxidant activity in human SH-SY5Y cells assessed as inhibition of H2O2-induced intracellular ROS generation at 5 uM preincubated with compound for 24 hrs followed by H2O2 addition after 30 mins by DCFH-DA dye based fluorescence assay; type: functional, cell-based
Summary of the method: (§1)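 SH-SY5Y cells, 2 × 10⁴/well, were allowed 24 h to attach, then given compound for 24 h at 37 °C. They were loaded with DCFH-DA ([…]) for 30 min at room temperature and then challenged with H₂O₂ or t-BuOOH, each at 50 µM, for 30 min. Results are percent inhibition of oxidant-induced ROS, mean ± SEM, n=3 independent experiments.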

[9] = test system: SH-SY5Y; test: Antioxidant activity in human SH-SY5Y cells assessed as inhibition of tert-butyl hydroperoxide-induced intracellular ROS generation at 5 uM preincubated with compound for 24 hrs followed by tert-butyl hydroperoxide addition after 30 mins by DCFH-DA dye based fluorescence assay; type: functional, cell-based; summary of the method: as §1
[10] = test system: SH-SY5Y; test: Antioxidant activity in human SH-SY5Y cells assessed as increase in GSH level at 5 uM after 24 hrs by MCB-dye based fluorescence assay relative to control; type: functional
Summary of the method: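 SH-SY5Y cells, 2 × 10⁴/well, were allowed 24 h to attach, then given compound for 24 h at 37 °C in 5% CO₂. Medium was replaced with monochlorobimane for 30 min at 37 °C, and fluorescence read at ex 355/em 460 nm. Results are percent increase in GSH, mean ± SEM of three independent experiments.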

[11] = target: T1, Nuclear factor erythroid 2-related factor 2 (Homo sapiens) (UniProt Q16236); test: Activation of Nrf2 in human SH-SY5Y cells at 5 uM after 1 to 6 hrs by ELISA method; type: cell-based
T1 sequence (whole entry): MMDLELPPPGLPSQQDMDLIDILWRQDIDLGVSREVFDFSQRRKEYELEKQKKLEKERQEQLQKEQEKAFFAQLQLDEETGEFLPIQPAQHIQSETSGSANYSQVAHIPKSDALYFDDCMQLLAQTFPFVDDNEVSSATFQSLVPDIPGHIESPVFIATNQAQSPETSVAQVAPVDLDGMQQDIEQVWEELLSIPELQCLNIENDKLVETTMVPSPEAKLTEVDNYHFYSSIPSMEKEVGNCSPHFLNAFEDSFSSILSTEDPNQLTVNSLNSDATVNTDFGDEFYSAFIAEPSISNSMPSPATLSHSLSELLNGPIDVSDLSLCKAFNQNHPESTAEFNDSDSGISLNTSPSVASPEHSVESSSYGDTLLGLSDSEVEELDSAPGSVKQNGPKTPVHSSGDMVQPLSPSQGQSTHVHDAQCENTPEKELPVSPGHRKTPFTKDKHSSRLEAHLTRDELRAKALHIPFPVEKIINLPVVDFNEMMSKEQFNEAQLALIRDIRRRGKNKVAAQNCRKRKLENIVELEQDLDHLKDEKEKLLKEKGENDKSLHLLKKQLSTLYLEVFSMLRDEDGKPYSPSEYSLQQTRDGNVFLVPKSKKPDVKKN
Summary of the method: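 SH-SY5Y cells, 2 × 10⁶ per dish, exposed to compound for 1, 3 and 6 h at 37 °C in 5% CO₂. Nuclear extracts were then taken and active Nrf2 measured by DNA-binding ELISA (antibody recognises ARE-bound Nrf2). Results are fold increase over matched untreated cells, mean ± SEM of three independent experiments, two-way ANOVA with Bonferroni.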

[12] = test system: BV-2; test: Cytoprotection against LPS-induced cell damage in mouse BV2 cells assessed as cell viability at 1 uM preincubated with compound for 1 hr followed by LPS addition and measured after 24 hrs by cell analyser based assay (reference value: 80.6 +/- 1.2%); type: functional; conditions: read-out: Activity
[13] = test system: BV-2; test: Antioxidant activity in mouse BV2 cells assessed as effect on LPS-induced ROS release at 1 uM preincubated with compound for 1 hr followed by LPS addition and measured after 24 hrs by cell analyser based assay (reference value: 154 +/- 3.8%); type: functional

Row | SMILES | Activity [1] | Activity [2] | Activity [3] | Activity [4] | inhibition [5] | Activity [6] | Activity [7] | Activity [8] | Activity [9] | Activity [10] | Activity [11] | viability at 1 µM [12] | Activity [13]
1 | CCN(C)C(=O)Oc1cccc(CCNC(=O)C[S+]([O-])CCCCN=C=S)c1 (stereo unspecified) | Active | 30 - 35% | Non-Toxic | inactive | Active |  |  |  |  |  |  |  | 
2 | CCN(C)C(=O)Oc1cccc(CNC(=O)C[S+]([O-])CCCCN=C=S)c1 (stereo unspecified) | Active | 30 - 35% | Non-Toxic | inactive | Active | Active |  |  |  |  |  |  | 
3 | CCN(C)C(=O)Oc1cccc(CNC(=O)CSCCCCN=C=S)c1 | Active | 30 - 35% | Non-Toxic | inactive | Active | Active | 125.9% | Active | Active | 25.73% | inactive |  | 
4 | CCN(C)C(=O)Oc1cccc([C@H](C)N(C)C)c1 [RIVASTIGMINE] | Active |  |  |  | Active |  |  |  |  |  |  | 84% | inactive
5 | CCN(C)C(=O)Oc1cccc(NC(=O)C[S+]([O-])CCCCN=C=S)c1 (stereo unspecified) | Active | 30 - 35% | Non-Toxic | inactive | Active | Active |  |  |  |  |  |  | 
6 | C=CCSSCC=C | Active |  |  |  |  |  |  |  |  |  |  |  | 
7 | CCN(C)C(=O)Oc1cccc(CCNC(=O)CSCCCCN=C=S)c1 | Active | 30 - 35% | Non-Toxic | inactive | Active | Active | 98.8% |  |  |  |  |  | 
8 | CCN(C)C(=O)Oc1cccc(NC(=O)CSCCCCN=C=S)c1 | Active | 30 - 35% | Non-Toxic | inactive | Active |  | 114% | Active | Active | 35.6% | Active | 93% | 

Reference: ChEMBL document CHEMBL4311984, “Design and synthesis of H2S-donor hybrids: A new treatment for Alzheimer's disease?” (Eur J Med Chem, 2019)
